Source: PubChem (several laboratories)
NR2E3 ag-1: activates human NR2E3 receptor; Q9Y5X4; CHO-S Gal4-NCOR/VP16-NR2E3 two-hybrid, luciferase; inhibition of corepressor binding, % at 3.98 µM; hit rate 0.35% among 360,000;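 active = inhibition above the mean of all tested compounds plus 3 SD, cut at about 70% in these data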;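 note: 0% = DMSO with NR2E3 transfected cells and 100% = cells lacking NR2E3 construct; higher means lower luciferase signal from less NR2E3 corepressor binding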
NR2E3 ag-2: agonists of human nuclear receptor NR2E3. GST-NR2E3/biotin-RetCOR TR-FRET, 1536-well. AID 2300. Q9Y5X4. inhibition of corepressor binding, % at 4.78 µM. hit rate 0.12% among 320,000;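 active = percent inhibition above the cutoff of mean plus 3 SD of all tested compounds, set per screening campaign, cut at about 20% in these data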;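 note: 0% = DMSO wells and 100% = biotin wells as full block of FRET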
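Test system – NR2E3–RetCOR corepressor complex · Quantity – NR2E3 fusion 1.35 nM · Buffer or medium – Tris pH 7.5 · Incubation – Compound–protein incubation for 5 h at 4 °C · Technique – TR-FRET, Eu(K)-anti-GST donor, streptavidin-D2 acceptor, ex 340, em 617/671 nm · Evaluation – percent inhibition of 671/617 nm emission ratio versus biotin and DMSO controls · Plate – 1536-well format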
Rev-erbA mod: modulators of human Rev-erb alpha DNA binding; hit rate 0.79% among 370,000; Rev-erbα–FITC-DNA binding, fluorescence polarization, 90 min; activity, % at 10 µM; P20393;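 active = activity above about 14%, limit read from the data; passing the limit was not always enough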;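 note: 0% = DMSO wells with 35 nM protein and 100% = DMSO wells with 750 nM protein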
Target sequence (P20393 whole entry, looked up): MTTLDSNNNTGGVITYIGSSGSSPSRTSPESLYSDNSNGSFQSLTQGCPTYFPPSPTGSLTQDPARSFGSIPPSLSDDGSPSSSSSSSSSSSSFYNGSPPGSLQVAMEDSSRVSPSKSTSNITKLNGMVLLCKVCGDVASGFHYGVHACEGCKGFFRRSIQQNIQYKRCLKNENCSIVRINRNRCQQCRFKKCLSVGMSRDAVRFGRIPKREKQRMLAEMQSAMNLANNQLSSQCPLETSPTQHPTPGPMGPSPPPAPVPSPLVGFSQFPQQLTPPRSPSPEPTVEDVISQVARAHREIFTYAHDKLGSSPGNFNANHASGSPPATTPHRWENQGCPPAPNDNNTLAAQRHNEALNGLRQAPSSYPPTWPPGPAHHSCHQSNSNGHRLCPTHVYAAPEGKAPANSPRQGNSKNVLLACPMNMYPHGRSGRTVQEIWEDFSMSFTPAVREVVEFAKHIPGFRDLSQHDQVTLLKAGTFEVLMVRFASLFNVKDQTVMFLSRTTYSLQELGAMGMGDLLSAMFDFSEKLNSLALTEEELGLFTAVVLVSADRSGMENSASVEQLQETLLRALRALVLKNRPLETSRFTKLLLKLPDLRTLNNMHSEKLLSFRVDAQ
PG9 binder: PG9 antibody binding by small molecule | TR-FRET gp120-PG9 antibody binding | inhibition, % at 6.7 µM | hit rate 0.43% among 360,000 | AID 624416; in the data active = inhibition above about 8.5%
NR2E3 ag confirm: NR2E3 (human) agonism, confirmation; cell-free NR2E3 corepressor release, TR-FRET, 5 h; activation (reported as inhibition), % at 3.98 µM; hit rate 39% among 360; shares compounds with NR2E3 ag-2; in the data active = activation above about 20%
PPARg-NCOR2 ctr: PPARg-NCOR2 interaction agonism, NR2E3 counter-screen; shares compounds with NR2E3 ag-2; inhibition, % at 3.98 µM; TR-FRET PPARg-NCOR2 coregulator interaction, biochemical; hit rate 45% among 360; in the data active = inhibition above about 20%;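 note: 0% = DMSO vehicle and 100% = wells without protein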
* marks the source's active call; other numbers are inactive results; / = no result shown. Most compounds without a hit are left out; they make up all but 1.4% or so of the library.

SMILES	NR2E3 ag-1	NR2E3 ag-2	Rev-erbA mod	PG9 binder	NR2E3 ag confirm	PPARg-NCOR2 ctr
CN1CCN(CC(=O)N/N=C\c2c[nH]c3ccccc23)CC1	/	30*	2	-1	-5	-5
COCCCN1C(=O)[C@H](CC(=O)N2CCCC2)[C@]2(C(=O)OC)CCCCC=C12	/	/	4	/	/	/
CCOc1cccc(-c2nnc(SCC(=O)Nc3ccc4c(c3)OCO4)n2N)c1	/	/	-11	/	/	/
CCSC1=N/C(=C\c2ccc3c(c2)OCO3)C(=O)S1	5	1	3	0	/	/
COc1ccc(C(=O)C(C)OC(=O)c2cccc(S(=O)(=O)Nc3cc(Cl)c(OC)cc3OC)c2)cc1 (stereo not drawn)	80*	-6	/	/	/	/
Cc1ccc(Nc2cc(C)nn2-c2nc(C)cc(=O)[nH]2)cc1	109*	-5	/	/	/	/
O=C(O)c1ccc2c(c1)C(=O)/C(=C\c1ccco1)C2=O	-25	38*	10	-2	10	26*
CC1=C(C)/C(=N\OS(=O)(=O)c2ccccc2)C=CC1=O	74*	0	/	/	/	/
CCc1nc2c(OCc3ccc(F)cc3)cccn2c1N(C)C(=O)C(C)C	9	/	-4	1	/	/
CCCCC1=CC2=C(c3ccco3)C(=O)C(C)(OC(=O)c3ccc(OC)cc3)C(=O)C2=CN1Cc1ccc2c(c1)OCO2 (stereo not drawn)	7	23*	/	/	0	5
CC(C)(C(=O)N1CCC1(C)C(=O)NS(=O)(=O)c1ccc(C#N)cc1)c1ccccc1 (stereo not drawn)	-24	/	2	0	/	/
C=CCNC(=S)N/N=C(\C)c1ccc(OC)cc1	37	5	9	-2	/	/
O=C(NCCc1nc2ccccc2n1CCOc1cc(F)ccc1F)C1CCCCC1	/	/	7	/	/	/
COc1ccc(/C=N/NC(=O)C(=O)N2CCN(c3ccccc3OC)CC2)cc1	-19	30*	-3	1	-6	-9
COc1ccc(O)c(/C=N/Nc2nc(C)cc(-c3ccccc3)n2)c1	-17	-2	10	-1	/	/
CCCCNC(=O)C1(C(=O)c2ccc(OC)cc2)CC(C(=O)OCC)=NO1 (stereo not drawn)	/	/	-5	/	/	/
COCCn1c(C)cc(C2=NNC(=NC3CC3)SC2)c1C	92*	-4	-2	1	/	/
O=C(/C=C/c1ccco1)NC(=S)Nc1ccc(C(=O)O)cc1	-38	20*	2	-1	5	8
CCCCCCN1C[C@@H](O)[C@H](n2cc(-c3ccc(F)cc3)nn2)C[C@@H]1c1ccccc1	-33	/	-1	-1	/	/
O=C(NCCCN1CCCC1=O)c1cc2nc(-c3ccco3)cc(C(F)(F)F)n2n1	-5	22*	5	-1	-10	-5
COc1ccc(OC)c(NC2c3ccccc3C(=O)N2c2cccnc2)c1 (stereo not drawn)	-24	0	0	8.9*	/	/
CCOc1ccc(/C(O)=C2/C(=O)C(=O)N(CCOCCO)C2c2cccnc2)cc1 (stereo not drawn)	3	14	-5	9.0*	/	/
O=c1[nH]c(Nc2ccccc2)cc2ccccc12	0	27*	-10	-3	-5	0
Cc1cc(C2=NNC(=NC3CC3)SC2)c(C)n1-c1ccccc1	80*	/	-5	-2	/	/
Cc1[nH]c2ccccc2c1C(=O)CSc1ccccc1	-60	1	3	-3	/	/
SMILES	NR2E3 ag-1	NR2E3 ag-2	Rev-erbA mod	PG9 binder	NR2E3 ag confirm	PPARg-NCOR2 ctr
COc1ccc(-c2nc3ccc(C(=O)NCC(OC)OC)cc3nc2-c2ccc(OC)c(OC)c2)cc1OC	2	4	1	-1	/	/
C(=NN1CCCCCC1)c1cccc2ccccc12	6	/	0	0	/	/
Cc1cccc[n+]1C1C(c2ccccc2)C(C#N)=C(C(=C=[N-])C#N)NC1(O)C1CC1 (stereo not drawn)	-18	43*	/	/	5	30*
Cc1ccc(Nc2cc(C)nn2-c2nc(C)cc(C)n2)cc1	94*	0	-5	1	/	/
N#CC1=C(N)SC(N)=C(C#N)C1c1ccoc1	/	36*	/	/	23*	27*
CC1(C)Cc2ccccc2-c2nc(NN)[nH]c(=O)c21	5	1	3	-1	/	/
